Tests used:
[1] = system: Human immunodeficiency virus 1; test: Antiviral activity against HIV1 3B infected in human MT4 cells assessed as protection against viral-induced cytopathogenicity after 4 days by MTT assay; format: functional, organism-based; conditions: Human immunodeficiency virus 1, 3B, MT4, 96 h
[2] = Cytotoxicity against human MT4 cells after 4 days by MTT assay; format: cell-based
In short: (§1)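 Mock-infected MT-4 cells (1 ×10^5 cells/mL, RPMI 1640 + 10% heat-inactivated FBS) cultured with various compound concentrations in parallel with the antiviral assay, 4 days at 37 °C, 5% CO2. Viability read by MTT. CC50 is the concentration cutting uninfected-cell viability by 50%.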

[3] = Selectivity index, ratio of CC50 for human MT4 cells to EC50 for HIV1 3B; format: toxicity, cell-based; conditions: read-out: Ratio CC50/EC50
In short: (§2)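 SI computed as CC50/EC50. Both values come from parallel MTT readings after 4 days at 37 °C. CC50 is from mock-infected MT-4 cells; EC50 is from MT-4 cells infected with HIV-1 IIIB at MOI 0.1, as 50% protection from cytopathogenicity.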

[4] = system: Human immunodeficiency virus 1; test: Antiviral activity against HIV1 infected in human MT4 cells; format: functional, organism-based; conditions: Human immunodeficiency virus 1, MT4
[5] = Selectivity index, ratio of CC50 for human MT4 cells to EC50 for HIV1; format: toxicity, cell-based; conditions: read-out: Ratio CC50/EC50; in short: as §2
[6] = Cytotoxicity against human MT4 cells; format: cell-based; in short: as §1

| SMILES | EC50 [1] [µM] | CC50 at 96 h [2] [µM] | selectivity ratio [3] | EC50 [4] [µM] | selectivity ratio [5] | CC50 [6] [µM] |
| --- | --- | --- | --- | --- | --- | --- |
| Cc1cc(C)cc(Cn2c(=O)cc(N)n(Cc3ccccn3)c2=O)c1 | 0.23 | > 100 | > 443 |  |  |  |
| Cc1cc(C)cc(Cn2c(=O)cc(N)n(Cc3ccncc3)c2=O)c1 | 0.03 | > 100 | > 2860 |  |  |  |
| Cc1cc(C)cc(Cn2c(=O)cc(N=[N+]=[N-])n(Cc3ccccc3)c2=O)c1 |  |  |  | 0.067 | 685 | 45.9 |
| Cc1cc(C)cc(Cn2c(=O)cc(N)n(Cc3ccccc3)c2=O)c1 |  |  |  | 0.069 | 661 | 45.6 |
| CC(=O)Nc1cc(=O)n(Cc2cc(C)cc(C)c2)c(=O)n1Cc1ccccc1 | > 100 | > 100 |  |  |  |  |
| CNc1cc(=O)n(Cc2cc(C)cc(C)c2)c(=O)n1Cc1ccccc1 | 7 | 65 | 9 |  |  |  |
| Cc1cc(C)cc(Cn2c(=O)cc(N(C)C)n(Cc3ccccc3)c2=O)c1 | > 48 | 48 |  |  |  |  |
| Cc1cc(C)cc(Cn2c(=O)cc(N3CCCC3)n(Cc3ccccc3)c2=O)c1 | > 31 | 31 |  |  |  |  |
| Cc1cc(C)cc(Cn2c(=O)cc(N3CCCCC3)n(Cc3ccccc3)c2=O)c1 | > 47 | 47 |  |  |  |  |
| Cc1cc(C)cc(Cn2c(=O)cc(N3CCNCC3)n(Cc3ccccc3)c2=O)c1 | > 16 | 16 |  |  |  |  |
| Cc1cc(C)cc(Cn2c(=O)cc(N3CCOCC3)n(Cc3ccccc3)c2=O)c1 | > 100 | > 100 |  |  |  |  |
| Cc1cc(C)cc(Cn2c(=O)cc(NC3CC3)n(Cc3ccccc3)c2=O)c1 | > 100 | > 100 |  |  |  |  |
| Cc1cc(C)cc(Cn2c(=O)cc(NC3CCCCC3)n(Cc3ccccc3)c2=O)c1 | > 74 | 74 |  |  |  |  |
| Cc1cc(C)cc(Cn2c(=O)cc(NCc3ccccc3)n(Cc3ccccc3)c2=O)c1 | > 100 | > 100 |  |  |  |  |
| Cc1cc(C)cc(Cn2c(=O)cc(N=[N+]=[N-])n(CC#N)c2=O)c1 | 3.5 | 60 |  |  |  |  |
| Cc1cc(C)cc(Cn2c(=O)cc(N=[N+]=[N-])n(Cc3ccccn3)c2=O)c1 | 0.22 | > 100 | > 457 |  |  |  |
| Cc1cc(C)cc(Cn2c(=O)cc(N=[N+]=[N-])n(Cc3ccncc3)c2=O)c1 | 0.05 | 59 | 1160 |  |  |  |
| Cc1cc(C)cc(Cn2c(=O)cc(N)n(CC#N)c2=O)c1 | > 100 | > 100 |  |  |  |  |
| Cc1ccnc2c1NC(=O)c1cccnc1N2C1CC1 [NEVIRAPINE] |  |  |  |  | > 1640 |  |
| Cc1cn([C@H]2C[C@H](N=[N+]=[N-])[C@@H](CO)O2)c(=O)[nH]c1=O [ZIDOVUDINE] | 0.04 | > 100 | > 2770 |  |  |  |
